Assay outcomes (PubChem BioAssay)
TRPN1 ag = zebrafish TRPN1 channel agonists, primary screen, cell-based, HEK293, calcium fluorescence; transient receptor potential cation channel N1 (TRPN1/NompC), Danio rerio; HEK293 zebrafish TRPN1-YFP, Fluo-8 calcium fluorescence; 100% = response to 87 µM carbachol; activation, % at 3 µM; 220,000 tested, 0.18% active; AID 1424, 2008;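 active = activation above its plate's cutoff, the mean activation of test wells on that plate plus 3 SD, cut at about 19% in these data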
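Assay system: Zebrafish TRPN1-YFP in HEK293 cells | Incubation: Dye loading 1 h at 37 °C, then 30 min room temperature | Measured by: Kinetic Fluo-8 fluorescence, ex 470-495, em 515-575 nm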
CRFR2-BP antag = antagonists of CRF-BP/CRF-R2 complex, primary screen, cell-based, HEK293, calcium dye fluorescence, uHTS; CRF-induced calcium fluorescence; inhibition, % at 11.8 µM; 350,000 tested, 0.59% active; AID 588475, 2011;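 active = inhibition of the ligand-induced calcium signal above about 50% at the single tested concentration, limit read from the data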
CRFBP-R2 agonist = agonists of CRF-BP/CRF-R2 complex, primary screen, cell-based, HEK293, calcium dye fluorescence, uHTS; calcium dye fluorescence (FLIPR); percent of saturating CRF peptide response; AID 588473, 2011; activation, % at 13.2 µM; 350,000 tested, 0.46% active;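 active = activation of at least 50%, plus an integration ratio under a set limit after plate pattern correction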
TRPML3 agonist = human TRPML3 channel agonists, primary screen, cell-based, HEK293 TRPML3-YFP, Fluo-8 calcium fluorescence, 3 µM; Mucolipin-3 (Homo sapiens), Q8TDD5; 100% = the carbachol control signal; activation, % at 3 µM; 220,000 tested, 0.29% active;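 active = activation above its plate's cutoff, the mean activation of the plate's test wells plus 3 SD, cut at about 12% in these data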
Target sequence (Q8TDD5 whole entry, looked up): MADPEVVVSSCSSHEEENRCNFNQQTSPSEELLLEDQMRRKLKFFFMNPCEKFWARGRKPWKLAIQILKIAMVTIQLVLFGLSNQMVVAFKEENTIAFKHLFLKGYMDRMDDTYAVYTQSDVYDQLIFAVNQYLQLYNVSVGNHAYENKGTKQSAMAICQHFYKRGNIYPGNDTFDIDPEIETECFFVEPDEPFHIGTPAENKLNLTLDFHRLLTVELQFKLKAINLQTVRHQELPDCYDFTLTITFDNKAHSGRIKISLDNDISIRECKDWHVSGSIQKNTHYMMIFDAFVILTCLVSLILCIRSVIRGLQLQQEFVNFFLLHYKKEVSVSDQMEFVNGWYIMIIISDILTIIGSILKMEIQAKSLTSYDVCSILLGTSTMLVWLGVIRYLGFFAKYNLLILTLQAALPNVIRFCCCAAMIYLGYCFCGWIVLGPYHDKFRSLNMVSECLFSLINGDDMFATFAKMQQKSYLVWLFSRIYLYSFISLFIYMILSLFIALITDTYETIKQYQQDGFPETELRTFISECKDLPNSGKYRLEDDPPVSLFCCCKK
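Material: HEK293 cells stably carrying human TRPML3-YFP; compound dosing: single dose, 3 µM final nominal compound, 0.3% DMSO final; incubation: 1-h 37 °C dye load, 5-s basal, 120-s post-compound reads; technique: Fluo-8 intracellular calcium fluorescence, excitation 470-495 nm, emission 515-575 nm; read-out basis: percent activation from peak-to-basal fluorescence ratio, scaled between DMSO and carbachol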
A number is an active result; . = inactive; / = not tested or not shown. Shown are actives, neighbours in structure and some others; about 1.2% of the full set was active somewhere.

SMILES	TRPN1 ag	CRFR2-BP antag	CRFBP-R2 agonist	TRPML3 agonist
CCOc1ccc(N=C(NC#N)SC)cc1	.	.	.	.
Cc1ccccc1Nc1ncnc2c1cnn2Cc1ccccc1	.	.	.	.
N#C/C(=C(/O)c1cccc(F)c1)c1nc2ccccc2s1	.	.	51	.
CCOc1ccccc1N1CCN(c2nc3ccccc3nc2C(C#N)C(=O)OC(C)C)CC1 (stereo not given)	/	.	.	/
COc1cccc(/C=C2\SC(=S)N(CCC(=O)NC3C=CS(=O)(=O)C3)C2=O)c1 (stereo not given)	/	.	.	/
CCN1CCN(C(=O)C2=CC(c3ccc(OC)cc3)=NS(=O)(=O)N2C)CC1	/	63.0	.	/
C=CCN(c1ccccc1)S(=O)(=O)c1cccc(C(=O)OCC(=O)NC2CC2)c1	.	.	.	.
Clc1ccc(-c2nnc(CSc3nnc(-c4cccs4)o3)o2)cc1	.	54.2	.	.
O=[N+]([O-])c1ccc(Sc2cccc[n+]2[O-])c2nonc12	34.8	.	.	14.4
COc1ccc(C(=O)NC(=S)NNC(=O)c2ccc(C)cc2)cc1	/	.	132	/
COc1ccccc1C(=O)NCCC(=O)N1CCCCC1	/	.	.	/
CCOCCCn1c(SCC(=O)Nc2cccc(OC)c2)nc2ccccc2c1=O	/	.	.	/
COCC1CCCCN1C(=O)c1ccc(OC2CCN(CCc3ccccc3)CC2)cc1 (stereo not given)	/	.	.	/
CCCCCCCCCCCC(=O)NC(Cc1ccc(OC)c([N+](=O)[O-])c1)C(=O)O (stereo not given)	.	55	.	.
CCC(=O)N1CCc2cc(S(=O)(=O)N3CCN(C(=O)c4ccco4)CC3)ccc21	.	.	.	.
O=C(N/N=C/c1cn(-c2ccccc2)nc1-c1ccc(F)cc1)c1ccc2c(c1)OCO2	.	.	.	.
COc1ccccc1C(=O)NCCC(=O)N1CCN(c2ccccc2O)CC1	/	71	.	/
CC1=CC2=NC(=O)/C(=C/c3cccs3)C(=N)N2O1	.	.	.	.
COc1ccc(S(=O)(=O)N2CCCCCC2)cc1C(=O)NCCc1ccccc1	/	112.1	.	/
O=[N+]([O-])c1ccc(O)c(Nc2ncnc3ccc(Br)cc23)c1	.	65.6	51.7	.
Cc1cc2ccccc2n1CCNC(=O)COc1ccccc1	/	.	.	/
COc1ccc(-n2ncc(C(C)NS(=O)(=O)c3cc(C)sc3C)c2C)cc1 (stereo not given)	/	51	.	/
CCOC(=O)Cc1csc(NC(=O)Cc2ccccc2[N+](=O)[O-])n1	.	.	.	.
O=C(CSc1ncc(-c2ccccc2)nn1)NCc1ccco1	.	.	.	.
O=C1CSC(c2ccccc2F)N1CCN1CCCCC1 (stereo not given)	.	.	.	.
SMILES	TRPN1 ag	CRFR2-BP antag	CRFBP-R2 agonist	TRPML3 agonist
O=C(C[C@@H]1C[C@H]2c3cc(NC(=O)C4CCC4)ccc3O[C@H]2[C@@H](CO)O1)NCc1ccc(-c2ccccc2)cc1	/	.	.	/
Cc1noc(C)c1COC(=O)Cc1ccc(Cl)c(Cl)c1	.	62	.	.
COc1ccc(Cl)cc1NC(=O)c1cccc([N+](=O)[O-])c1O	/	83	.	/
CC(=O)c1c(N2CCCCC2)nc(=S)n(Cc2ccccc2)c1C	.	107.7	.	.
CC(C)(C)NC(=O)C(c1ccc(O)cc1)N(Cc1ccc2c(c1)OCO2)C(=O)CCl (stereo not given)	/	80	.	/
CCOC(=O)C1CCCN(C(=O)COC(=O)c2cccs2)C1 (stereo not given)	/	95	.	/
CN(C)S(=O)(=O)c1ccc2c(c1)C(=NNC(N)=O)c1cc(S(=O)(=O)N(C)C)ccc1-2	/	.	.	/
Cc1cc(C)cc(NC(=O)Cn2nnc(C(=O)NCc3ccc(F)cc3)c2N)c1	/	75.8	.	/
Cn1c(=O)c(C(=O)COc2ccc(C#N)cc2)c(N)n(Cc2ccccc2)c1=O	.	.	55.0	.
Cc1ccc(-n2nnnc2SCC(=O)Nc2cccnc2Cl)cc1	.	53.4	.	.
O=C(NC1CCC(O)CC1)c1cc(Cl)c2c(c1)OCCO2 (stereo not given)	/	.	.	/
CCNC(=S)Nc1ccc(OCC)cc1	.	.	.	.
Cc1ccc(N2C(=O)C3C4C=CC(CC4)C3C2=O)cc1[N+](=O)[O-] (stereo not given)	/	73.0	.	/
